Results published in ChEMBL document CHEMBL4428034, “Bioactive Isoprenoid-Derived Natural Products from a Dongsha Atoll Soft Coral Sinularia erecta” (J Nat Prod, 2016).
One block for each compound: values may come before it.

Assays:
Neutrophil [1] = assay: Anti-inflammatory activity in FMLP/CB-stimulated human neutrophils assessed as inhibition of superoxide generation preincubated for 5 mins followed by cytochalasin B and FMLP stimulation for 3 mins and 10 mins respectively by ferricytochrome c reduction based assay; assay type: functional, cell-based
Outline: (§1)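 In fMLP/CB-stimulated human neutrophils, IC50 was taken as the concentration giving 50% inhibition. Values are mean ± SEM (n = 3).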

Neutrophil [2] = assay: Anti-inflammatory activity in FMLP/CB-stimulated human neutrophils assessed as inhibition of elastase release preincubated for 5 mins followed by FMLP/CB stimulation for 10 mins using MeO-Suc-Ala-Ala-Pro-Val-p-nitroanilide as substrate; assay type: functional, cell-based; outline: as §1
Neutrophil [3] = assay: Anti-inflammatory activity in FMLP/CB-stimulated human neutrophils assessed as inhibition of superoxide generation at 10 uM preincubated for 5 mins followed by cytochalasin B and FMLP stimulation for 3 mins and 10 mins respectively by ferricytochrome c reduction based assay relative to control; assay type: functional
Outline: (§2)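 Percent inhibition at 10 μM relative to control in fMLP/CB-stimulated human neutrophils. Values are mean ± SEM (n = 3), with significance tested against the control value.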

MOLT-4 = assay: Cytotoxicity against human MOLT4 cells assessed as growth inhibition after 3 days by alamar blue assay; assay type: functional, cell-based; conditions: MOLT-4, 72 h
Outline: (§3)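 Cells were seeded at 5 × 10^3 to 1 × 10^4 per well and kept in a humidified 5% CO2 incubator. After 3 days in culture, Alamar Blue was added for 4 h and absorbance read at 595 nm. IC50 is the concentration that reduced cell growth by 50%.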

Neutrophil [4] = assay: Anti-inflammatory activity in FMLP/CB-stimulated human neutrophils assessed as inhibition of elastase release at 10 uM preincubated for 5 mins followed by FMLP/CB stimulation for 10 mins using MeO-Suc-Ala-Ala-Pro-Val-p-nitroanilide as substrate relative to control; assay type: functional; outline: as §2
K562 = assay: Cytotoxicity against human K562 cells assessed as growth inhibition after 3 days by alamar blue assay; assay type: functional, cell-based; conditions: K562, 72 h
CCRF-CEM = assay: Cytotoxicity against human CCRF-CEM cells assessed as growth inhibition after 3 days by alamar blue assay; assay type: functional, cell-based; conditions: 72 h; outline: as §3

SMILES: C=C(C)[C@@H]1CCC2=C[C@H](C[C@@]3(C)CC(=O)[C@H](CC(=O)C1)O3)OC2=O
IC50 (Neutrophil [1]): > 10 µM
IC50 (Neutrophil [2]): > 10 µM
inhibition at 10 µM (Neutrophil [3]): 15%
inhibition at 10 µM (Neutrophil [4]): 19%

SMILES: C=C(C)[C@@H]1CCC(=C)[C@@H](OO)CCC(=C)[C@H]2CC[C@@](C)(O2)[C@@H](O)C1
IC50 (Neutrophil [1]): > 10 µM
IC50 (Neutrophil [2]): > 10 µM
inhibition at 10 µM (Neutrophil [3]): 24%
inhibition at 10 µM (Neutrophil [4]): 33%
IC50 (K562): 9.2 µM

SMILES: C=C(C)[C@H]1CC(=O)[C@@H]2[C@@H](C1)[C@H]1C(=O)O[C@H]3C[C@@]4(C)O[C@@H]2C(=O)[C@H]4[C@@H]13
IC50 (Neutrophil [1]): > 10 µM
IC50 (Neutrophil [2]): > 10 µM
inhibition at 10 µM (Neutrophil [3]): 16%
inhibition at 10 µM (Neutrophil [4]): 18%

SMILES: COC(=O)[C@@]1(CCl)O[C@@]2(O)C[C@H]1C[C@@H](O)[C@]13O[C@H]1[C@H](C[C@@]1(C)CC(=O)[C@H](C2)O1)OC3=O
IC50 (Neutrophil [1]): > 10 µM
IC50 (Neutrophil [2]): > 10 µM
inhibition at 10 µM (Neutrophil [3]): 7%
inhibition at 10 µM (Neutrophil [4]): 14%

SMILES: CCCCCCCCC/C(C)=C\C(=O)NCCc1ccc(O)cc1
IC50 (Neutrophil [1]): > 10 µM
IC50 (Neutrophil [2]): 1 µM
inhibition at 10 µM (Neutrophil [3]): 48%
IC50 (MOLT-4): 9.7 µM
inhibition at 10 µM (Neutrophil [4]): 102%
IC50 (CCRF-CEM): 6.3 µM

Second part, led by results:

IC50 (Neutrophil [1]): > 10 µM
IC50 (Neutrophil [2]): > 10 µM
SMILES: C=C(C)C(CCC(C)=O)C[C@@H]1O[C@@]1(C)C/C=C/C(C)=O (stereo partly specified)
inhibition at 10 µM (Neutrophil [3]): 13%
IC50 (MOLT-4): 9.7 µM
inhibition at 10 µM (Neutrophil [4]): 17%
IC50 (K562): 8.6 µM

IC50 (Neutrophil [1]): 8.5 µM
IC50 (Neutrophil [2]): 3.8 µM
SMILES: C=C(C(=O)OC)[C@H]1CC(=O)C[C@@H]2O[C@@H]3[C@H](C[C@](C)(O)CC2=O)OC(=O)[C@@]32O[C@@H]2C1
inhibition at 10 µM (Neutrophil [3]): 55%
inhibition at 10 µM (Neutrophil [4]): 93%

IC50 (Neutrophil [1]): 2.3 µM
IC50 (Neutrophil [2]): 0.9 µM
SMILES: C=C(C)[C@@H]1C[C@H]2O[C@](O)(C1)C[C@@H](OC(C)=O)C(=O)/C=C(/C)C[C@@H]1OC(=O)[C@]23O[C@@H]13
inhibition at 10 µM (Neutrophil [3]): 100%
inhibition at 10 µM (Neutrophil [4]): 113%

IC50 (Neutrophil [1]): 0.07 µM
IC50 (Neutrophil [2]): 0.3 µM
SMILES: CC[C@H](Nc1ncnc2[nH]cnc12)c1nc2cccc(F)c2c(=O)n1-c1ccccc1 [IDELALISIB]
inhibition at 10 µM (Neutrophil [3]): 103%
inhibition at 10 µM (Neutrophil [4]): 100%
